According to article PMC7363052 (Journal of hepatology, 2020):

Assays:
TGF-β1 = assay: Hepatic TGF-β1 mRNA by RT-PCR in CCl4-treated mice; format: in vivo, mouse; conditions: compared to control
Method in brief: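 Male CD1 mice, 10 weeks old, given CCl4 at 0.2 mL/kg (1:5 in olive oil) i.p. twice weekly; controls received olive oil only. Hepatic TGF-β1 mRNA was measured by RT-PCR and expressed as relative mRNA level by the ΔΔCT method. Values are mean ± SEM, n = 3–6, compared by one-way ANOVA with Tukey's post hoc test.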

[1] = Serum ALT and AST in CCl4-treated mice; format: in vivo, mouse; conditions: CCl4 0.2 mL/kg i.p. twice per week, 6 weeks (mild), mean ± SEM
integrin αvβ3 [2] = biological target: T1, integrin αvβ3 (Mus musculus, UniProt O54890+P43406); format: binding; conditions: frozen fibrotic liver sections, severe CCl4 and BDL models, immunofluorescence
T1 sequence (P43406 31-885 limits assumed): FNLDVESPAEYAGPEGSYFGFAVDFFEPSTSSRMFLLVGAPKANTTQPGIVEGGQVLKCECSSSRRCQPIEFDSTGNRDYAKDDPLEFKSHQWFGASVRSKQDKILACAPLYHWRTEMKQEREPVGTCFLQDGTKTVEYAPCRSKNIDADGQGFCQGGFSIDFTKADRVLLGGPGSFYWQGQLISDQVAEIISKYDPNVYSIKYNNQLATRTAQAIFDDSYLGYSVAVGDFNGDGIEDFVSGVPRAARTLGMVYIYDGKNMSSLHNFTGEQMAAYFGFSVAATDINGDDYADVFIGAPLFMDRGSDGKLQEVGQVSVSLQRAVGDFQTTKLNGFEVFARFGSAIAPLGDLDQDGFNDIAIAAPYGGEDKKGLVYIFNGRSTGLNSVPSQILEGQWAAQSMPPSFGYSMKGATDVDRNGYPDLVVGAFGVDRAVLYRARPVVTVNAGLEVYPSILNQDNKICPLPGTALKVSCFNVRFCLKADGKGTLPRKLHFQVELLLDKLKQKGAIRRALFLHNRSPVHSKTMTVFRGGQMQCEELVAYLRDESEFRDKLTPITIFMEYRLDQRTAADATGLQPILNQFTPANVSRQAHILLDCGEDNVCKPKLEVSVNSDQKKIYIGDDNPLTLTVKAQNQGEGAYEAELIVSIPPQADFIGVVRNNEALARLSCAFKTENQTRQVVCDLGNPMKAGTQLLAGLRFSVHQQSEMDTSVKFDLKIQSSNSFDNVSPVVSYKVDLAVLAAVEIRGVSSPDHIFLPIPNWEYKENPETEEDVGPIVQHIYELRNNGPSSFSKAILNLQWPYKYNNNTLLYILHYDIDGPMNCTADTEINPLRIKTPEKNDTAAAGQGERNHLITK
T1 sequence (P43406 887-1044 partner limits assumed): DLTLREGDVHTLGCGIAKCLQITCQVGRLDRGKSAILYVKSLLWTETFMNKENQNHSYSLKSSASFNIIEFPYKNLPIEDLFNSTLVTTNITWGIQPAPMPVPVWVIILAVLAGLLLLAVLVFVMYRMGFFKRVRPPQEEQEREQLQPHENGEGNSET
T1 sequence (O54890 26-787): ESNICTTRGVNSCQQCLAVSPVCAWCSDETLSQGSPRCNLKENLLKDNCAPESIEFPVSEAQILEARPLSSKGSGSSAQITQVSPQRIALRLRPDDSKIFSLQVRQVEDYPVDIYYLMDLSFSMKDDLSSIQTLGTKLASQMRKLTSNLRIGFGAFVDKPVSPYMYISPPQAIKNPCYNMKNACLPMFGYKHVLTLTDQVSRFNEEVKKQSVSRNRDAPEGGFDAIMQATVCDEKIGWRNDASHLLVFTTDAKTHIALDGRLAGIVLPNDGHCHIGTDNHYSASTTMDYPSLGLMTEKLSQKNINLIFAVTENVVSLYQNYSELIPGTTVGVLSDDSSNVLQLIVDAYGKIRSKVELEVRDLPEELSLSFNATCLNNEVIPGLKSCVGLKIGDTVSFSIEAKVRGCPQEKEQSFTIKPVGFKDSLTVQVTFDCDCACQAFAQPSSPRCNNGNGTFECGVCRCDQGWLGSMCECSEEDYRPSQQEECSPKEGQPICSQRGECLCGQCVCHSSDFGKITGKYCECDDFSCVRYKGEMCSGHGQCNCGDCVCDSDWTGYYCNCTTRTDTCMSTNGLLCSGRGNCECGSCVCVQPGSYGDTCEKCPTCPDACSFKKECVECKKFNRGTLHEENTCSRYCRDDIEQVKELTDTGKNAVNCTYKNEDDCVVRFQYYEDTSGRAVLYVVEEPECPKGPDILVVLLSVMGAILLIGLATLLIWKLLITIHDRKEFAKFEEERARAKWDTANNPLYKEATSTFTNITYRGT
Method in brief: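 Liver fibrosis was induced in 10-week-old male CD1 mice with CCl4, 0.2 mL/kg as 1:5 CCl4:olive oil, i.p. twice weekly for up to 12 weeks. Other mice had the common bile duct transected via midline laparotomy and were killed after 3 weeks. Frozen liver sections were co-stained with a FITC-labelled dimeric RGD peptide probe and α-SMA and CD68 antibodies to assess co-localization.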

integrin αvβ3 [3] = biological target: integrin αvβ3 (Homo sapiens, UniProt P05106+P06756); format: binding; conditions: advanced fibrosis human liver frozen sections, immunofluorescence
Sequence of integrin αvβ3 (Homo sapiens, UniProt P05106+P06756) (P06756 31-889 limits assumed): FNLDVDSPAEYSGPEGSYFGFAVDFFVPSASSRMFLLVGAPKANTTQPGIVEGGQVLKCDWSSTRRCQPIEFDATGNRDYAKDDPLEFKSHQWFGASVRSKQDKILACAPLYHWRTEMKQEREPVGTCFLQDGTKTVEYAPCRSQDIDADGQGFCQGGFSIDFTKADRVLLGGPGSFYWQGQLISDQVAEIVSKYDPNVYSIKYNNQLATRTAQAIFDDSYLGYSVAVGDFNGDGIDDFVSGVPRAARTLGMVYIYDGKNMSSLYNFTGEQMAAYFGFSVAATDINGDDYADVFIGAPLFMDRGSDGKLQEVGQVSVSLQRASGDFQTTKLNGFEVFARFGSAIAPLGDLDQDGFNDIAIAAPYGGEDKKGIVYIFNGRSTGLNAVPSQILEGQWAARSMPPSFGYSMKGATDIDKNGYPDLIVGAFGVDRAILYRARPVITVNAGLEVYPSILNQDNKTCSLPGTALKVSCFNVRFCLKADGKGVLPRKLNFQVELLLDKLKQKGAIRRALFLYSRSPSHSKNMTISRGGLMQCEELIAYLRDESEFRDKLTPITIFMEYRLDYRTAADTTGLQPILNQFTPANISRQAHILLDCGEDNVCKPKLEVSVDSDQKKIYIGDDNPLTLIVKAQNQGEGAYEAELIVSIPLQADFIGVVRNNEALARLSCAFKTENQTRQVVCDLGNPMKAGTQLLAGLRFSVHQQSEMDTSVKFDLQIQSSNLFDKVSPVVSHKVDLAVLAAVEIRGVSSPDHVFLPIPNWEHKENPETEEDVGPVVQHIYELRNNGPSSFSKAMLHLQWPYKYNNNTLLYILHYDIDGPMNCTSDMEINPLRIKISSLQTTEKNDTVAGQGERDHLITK
Sequence of integrin αvβ3 (Homo sapiens, UniProt P05106+P06756) (P06756 891-1048 partner limits assumed): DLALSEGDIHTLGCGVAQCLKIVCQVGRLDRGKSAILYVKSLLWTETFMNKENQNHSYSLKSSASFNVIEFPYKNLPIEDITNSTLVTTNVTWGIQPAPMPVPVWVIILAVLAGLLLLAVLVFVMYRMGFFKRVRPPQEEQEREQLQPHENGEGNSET
Sequence of integrin αvβ3 (Homo sapiens, UniProt P05106+P06756) (P05106 27-788): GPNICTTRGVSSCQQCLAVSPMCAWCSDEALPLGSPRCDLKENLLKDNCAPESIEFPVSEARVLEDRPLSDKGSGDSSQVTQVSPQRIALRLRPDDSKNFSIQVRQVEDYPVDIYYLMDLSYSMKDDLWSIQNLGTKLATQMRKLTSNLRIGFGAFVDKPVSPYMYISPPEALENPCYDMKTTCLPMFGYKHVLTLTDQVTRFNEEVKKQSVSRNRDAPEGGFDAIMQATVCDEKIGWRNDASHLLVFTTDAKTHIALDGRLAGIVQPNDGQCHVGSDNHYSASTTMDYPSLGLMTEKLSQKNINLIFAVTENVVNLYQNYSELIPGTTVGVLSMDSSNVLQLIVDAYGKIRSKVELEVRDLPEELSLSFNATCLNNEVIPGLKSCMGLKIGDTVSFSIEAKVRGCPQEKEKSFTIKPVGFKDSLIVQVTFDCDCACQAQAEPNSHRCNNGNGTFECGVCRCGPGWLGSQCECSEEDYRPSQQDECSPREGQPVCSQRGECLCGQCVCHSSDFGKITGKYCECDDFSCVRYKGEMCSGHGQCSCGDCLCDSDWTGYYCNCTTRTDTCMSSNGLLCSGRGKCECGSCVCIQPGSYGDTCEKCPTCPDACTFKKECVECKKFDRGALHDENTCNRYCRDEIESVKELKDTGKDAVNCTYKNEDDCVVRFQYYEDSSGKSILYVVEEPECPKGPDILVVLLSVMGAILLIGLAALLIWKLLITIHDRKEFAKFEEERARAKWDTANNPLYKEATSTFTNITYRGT
Method in brief: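 Snap-frozen liver sections came from patients with staged fibrosis (F1–F3, n=3 each) and from normal livers. Advanced-fibrosis sections were stained with a FITC-labelled PEG4-linked dimeric cyclic RGD peptide probe (green), plus CD68 or α-SMA (red). Co-localization was read by fluorescence microscopy at original magnification 100X.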

Molecule	hepatic TGF-β1 mRNA level increase (TGF-β1; 6 weeks of CCl4 treatment)	hepatic TGF-β1 mRNA level increase (TGF-β1; 12 weeks of CCl4 treatment)	serum ALT ([1]; sham 20.66±1.383)	serum AST ([1]; sham 76.24±6.128)	co-localization with CD68 (integrin αvβ3 [2])	co-localization with α-SMA (integrin αvβ3 [2])	co-localization with CD68 (integrin αvβ3 [3])	co-localization with α-SMA (integrin αvβ3 [3])
ClC(Cl)(Cl)Cl [CCl4, carbon-tetrachloride]	2 fold	8 fold	96.22±18.5	125.7±9.82	–	–	–	–
FITC-E(PEG4-RGDfK)2 [FITC-RGD2]	–	–	–	–	little co-localization	high co-localization	low co-localization	high co-localization
